Experimental data collected from several papers.
Each line is one published result; the experiments were not run side by side.
CYP1A2: Cytochrome P450 1A2 (CYP1A2, Homo sapiens, UniProt P05177)

Compound	tested on	test	system	setting	quantity	value
CCNCCCNC/C=C\CNCCCNCC			human, plasma	intravenous, 50 mg, patients, infusion	Vd	2.12 L/kg
O=S(=O)(NNc1nnc(Cl)c2ccccc12)c1ccc(F)cc1	Vero	cell growth or viability, MTT		31.25 µg/mL	viability	99.8%
COC(=O)C1CCN(C(=O)c2cccc(NCc3cnc4nc(N)nc(N)c4n3)c2)CC1	CYP1A2	enzyme activity, inhibitor, luciferase		10 µM	inhibition	-15.2%
COc1ccc([C@@H]2CN(C(=O)[C@@H](O)CO)C[C@@]2(C)[C@@H](C)O)cc1OC1CN(c2ccc(C)cn2)C1			human, plasma	oral, 30 mg, single dose, healthy volunteers	Vd/F	84.3 L
COC(=O)C1CCN(C(=O)c2ccc(NCc3cnc4nc(N)nc(N)c4n3)cn2)CC1	CYP1A2	enzyme activity, inhibitor, luciferase		10 µM	inhibition	-8.69%
CC(C)(C)c1ccc(O)c(CN(Cc2cc(C(C)(C)C)ccc2O)C2CCC(NC(N)=O)CC2)c1 (centres unmarked)			male C57BL/6 mouse, brain	intraperitoneal, 5 mg/kg, single dose	Cmax	609 ng/g
Cc1cc(Nc2cc(N3CCN(C)CC3)nc(/C=C/c3ccccc3)n2)n[nH]1			human, plasma	oral, 80 mg/m², multiple doses, patients	Vd/F	748 L
COc1cc(C(=O)NC2CCN(C)CC2)c(F)cc1Nc1ncc(C(F)(F)F)c(Oc2cccc3c2C(=O)N(C)C3)n1			human, plasma	oral, 10 mg, single dose, patients	Vd/F	873 L
CCNc1nc(Nc2ccc(F)c(Cl)c2)c2ccccc2n1	Vero	cell growth or viability, MTT		31.25 µg/mL	viability	100%
COC(=O)C1CCN(C(=O)c2ccc(N(CCCO)Cc3cnc4nc(N)nc(N)c4n3)cc2)CC1	Cytochrome P450 3A4 (CYP3A4, Homo sapiens, UniProt P08684)	enzyme activity, inhibitor, luciferase		10 µM	inhibition	-2.09%
Cn1cnc2c1c(=O)n(CC(=O)Nc1c(Cl)cccc1Cl)c(=O)n2C	Vero	cell growth or viability, MTT		1000 µg/mL	viability	7.99%
